In ChEMBL document CHEMBL1130128, “Antipsoriatic anthrones with modulated redox properties. 4. Synthesis and biological activity of novel 9,10-dihydro-1,8-dihydroxy-9-oxo-2-anthracenecarboxylic and -hydroxamic acids” (J Med Chem, 1997):
pIC50: −log10 of the molar value.

How the values were obtained:
HaCaT [1] = test: Antiproliferative activity (AA) against HaCaT keratinocytes.; format: functional, cell-based; conditions: Homo sapiens
[2] = biological target: T1, Arachidonate 5-lipoxygenase (Bos taurus, UniProt Q9BEG3); test: 5-LO inhibitory activity, measured by production of 5-hydroxyeicosatetraenoic acid (5-HETE) and leukotriene B4 (LTB4) in bovine polymorphonuclear leukocytes; format: functional, cell-based
T1 sequence (Q9BEG3 whole entry): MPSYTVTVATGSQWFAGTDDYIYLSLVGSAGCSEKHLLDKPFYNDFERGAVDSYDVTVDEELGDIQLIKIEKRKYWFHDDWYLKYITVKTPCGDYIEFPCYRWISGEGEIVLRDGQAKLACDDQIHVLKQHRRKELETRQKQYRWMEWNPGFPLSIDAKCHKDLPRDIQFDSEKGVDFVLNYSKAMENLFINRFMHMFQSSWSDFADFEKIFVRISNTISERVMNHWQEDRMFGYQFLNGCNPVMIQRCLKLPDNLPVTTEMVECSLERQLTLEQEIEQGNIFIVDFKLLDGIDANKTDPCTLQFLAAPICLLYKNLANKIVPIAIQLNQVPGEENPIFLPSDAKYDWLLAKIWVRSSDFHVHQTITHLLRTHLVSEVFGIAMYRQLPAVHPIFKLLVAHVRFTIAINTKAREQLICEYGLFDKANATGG

[3] = Antioxidant activity, measuring Deoxyribose degradation (DD) as a measure of hydroxyl radical formation.
Method in brief: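 Deoxyribose assay: 2-deoxy-D-ribose incubated with 75 μM test compound; hydroxyl-radical generation read as malondialdehyde release, expressed as μmol MDA/mmol deoxyribose; compared with control.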

HaCaT [4] = test: Cytotoxicity of LDH release in HaCaT cells; format: functional, Homo sapiens; parameters: unit: mU
Method in brief: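 HaCaT cells treated with 2 μM test compound; plasma membrane damage measured as lactate dehydrogenase activity released into culture medium, in mU; N = 3; compared with vehicle control.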

Row | pIC50 [2] | DD [3] [µmol/mmol] | SMILES | pIC50 (HaCaT [1]) | LDH (HaCaT [4]) [MU]
1 | 4.74 | 2.61 | O=C(O)CCCc1ccc2c(c1O)C(=O)c1c(O)cccc1C2 | < 5.30 | 
2 |  | 0.92 | CN(O)C(=O)CCc1ccc2c(c1O)C(=O)c1c(O)cccc1C2 |  | 135
3 | 4.72 | 2.67 | O=C(O)CCc1ccc2c(c1O)C(=O)c1c(O)cccc1C2 | < 5.30 | 
4 | < 4.52 |  | COC(=O)Cc1ccc2c(c1O)C(=O)c1c(O)cccc1C2 | 6.30 | 
5 | < 4.52 |  | COC(=O)CCCCCc1ccc2c(c1O)C(=O)c1c(O)cccc1C2 | 5.80 | 142
6 | 5.40 | 1.67 | O=C(CCc1ccc2c(c1O)C(=O)c1c(O)cccc1C2)NO | 5.89 | 
7 | < 4.52 | 0.33 | COC(=O)CCCc1ccc2c(c1O)C(=O)c1c(O)cccc1C2 | 5.96 | 
8 | 5.22 | 1.57 | CC(C(=O)N(C)O)c1ccc2c(c1O)C(=O)c1c(O)cccc1C2 (stereo unspecified) | 5.82 | 142
9 | 4.77 |  | CC(C(=O)O)c1ccc2c(c1O)C(=O)c1c(O)cccc1C2 (stereo unspecified) | < 5.30 | 
10 | 5.52 | 1.46 | O=C(CCCc1ccc2c(c1O)C(=O)c1c(O)cccc1C2)NO | 5.82 | 
11 |  | 1.36 | CN(O)C(=O)CCCCc1ccc2c(c1O)C(=O)c1c(O)cccc1C2 |  | 124
12 | 4.89 | 2.62 | O=C(O)CCCCc1ccc2c(c1O)C(=O)c1c(O)cccc1C2 | < 5.30 | 
13 |  | < 0.15 | O=C(O)c1ccc(Cc2ccc3c(c2O)C(=O)c2c(O)cccc2C3)cc1 |  | 
14 |  | 1.5 | CN(O)C(=O)CCCc1ccc2c(c1O)C(=O)c1c(O)cccc1C2 |  | 181
15 | 5.22 | 1.89 | O=C(Cc1ccc2c(c1O)C(=O)c1c(O)cccc1C2)NO | 5.74 | 
16 | 5.70 | 1.38 | O=C(CCCCc1ccc2c(c1O)C(=O)c1c(O)cccc1C2)NO | 5.70 | 135
17 |  | 1.3 | CC(C(=O)NO)c1ccc2c(c1O)C(=O)c1c(O)cccc1C2 (stereo unspecified) | 5.70 | 
18 | 4.66 | 3.74 | O=C(O)Cc1ccc2c(c1O)C(=O)c1c(O)cccc1C2 | < 5.30 | 
19 | < 4.52 |  | COC(=O)C(C)c1ccc2c(c1O)C(=O)c1c(O)cccc1C2 (stereo unspecified) | 6.10 | 
20 | 6.00 | 1.67 | CN(O)C(=O)Cc1ccc2c(c1O)C(=O)c1c(O)cccc1C2 | 6.10 | 150
21 | 6.40 |  | CN(O)C(=O)CCCCCc1ccc2c(c1O)C(=O)c1c(O)cccc1C2 | 6.15 | 
22 |  | 3.58 | CC(C)C(C(=O)O)c1ccc2c(c1O)C(=O)c1c(O)cccc1C2 (stereo unspecified) | < 5.30 | 128
23 | < 4.52 |  | COC(=O)CCc1ccc2c(c1O)C(=O)c1c(O)cccc1C2 | 6.10 | 
24 | < 4.52 | 0.62 | COC(=O)CCCCc1ccc2c(c1O)C(=O)c1c(O)cccc1C2 | 5.74 | 146
25 | 5.00 | 2.29 | O=C(O)CCCCCc1ccc2c(c1O)C(=O)c1c(O)cccc1C2 | < 5.30 | 

The next lines start with the molecule.

Row | SMILES | pIC50 [2] | DD [3] [µmol/mmol] | pIC50 (HaCaT [1]) | LDH (HaCaT [4]) [MU]
26 | COC(=O)C(c1ccc2c(c1O)C(=O)c1c(O)cccc1C2)C(C)C (stereo unspecified) | < 4.52 | 0.54 | 5.82 | 
27 | CC(C)C(C(=O)N(C)O)c1ccc2c(c1O)C(=O)c1c(O)cccc1C2 (stereo unspecified) | 5.30 | 0.86 | 5.82 | 135
28 | O=C1c2c(O)cccc2Cc2ccc(C(CCc3ccccc3)C(=O)O)c(O)c21 (stereo unspecified) | 5.70 | 2.47 | < 5.30 | 142
29 | COC(=O)c1ccc(C(=O)c2ccc3c(c2O)C(=O)c2c(O)cccc2C3)cc1 | < 4.52 |  | 5.74 | 
30 | CCCCOc1ccc(CC(=O)NO)cc1 [BUFEXAMAC] | 4.46 |  | < 5.30 | 135
31 | O=C(NO)c1ccc(Cc2ccc3c(c2O)C(=O)c2c(O)cccc2C3)cc1 | 5.30 |  | 5.96 | 
32 | O=C1c2c(O)cccc2Cc2ccc(C(Cc3ccccc3)C(=O)O)c(O)c21 (stereo unspecified) |  | 3.25 | < 5.30 | 
33 | COC(=O)C(Cc1ccccc1)c1ccc2c(c1O)C(=O)c1c(O)cccc1C2 (stereo unspecified) | < 4.52 | < 0.15 | 5.74 | 
34 | CN(O)C(=O)C(Cc1ccccc1)c1ccc2c(c1O)C(=O)c1c(O)cccc1C2 (stereo unspecified) | 5.30 | 1.68 | 6.05 | 
35 | CN(O)C(=O)c1ccc(C(=O)c2ccc3c(c2O)C(=O)c2c(O)cccc2C3)cc1 | 5.40 | 0.92 | 5.74 | 
36 | O=C1c2c(O)cccc2Cc2cccc(O)c21 [ANTHRALIN] |  | 2.89 | 6.22 | 294
37 | O=C1c2c(O)cccc2Cc2ccc(C(Cc3ccccc3)C(=O)NO)c(O)c21 (stereo unspecified) | 5.40 | 1.04 | 5.82 | 
38 | O=C(O)c1ccc(C(=O)c2ccc3c(c2O)C(=O)c2c(O)cccc2C3)cc1 | 5.70 | 1.34 | < 5.30 | 
39 | COC(=O)C(CCc1ccccc1)c1ccc2c(c1O)C(=O)c1c(O)cccc1C2 (stereo unspecified) | < 4.52 | 0.28 | 5.89 | 142
40 | CC(C)C(C(=O)NO)c1ccc2c(c1O)C(=O)c1c(O)cccc1C2 (stereo unspecified) | 5.22 | 1.66 | 5.82 | 192
41 | COC(=O)c1ccc(Cc2ccc3c(c2O)C(=O)c2c(O)cccc2C3)cc1 | < 4.52 | < 0.15 |  | 
